Data published in ChEMBL document CHEMBL1122774, “Tri- and tetrapeptide analogues of kinins as potential renal vasodilators” (J Med Chem, 1984).
Square brackets hold non-standard residues; d marks the D form. Peptide text beside a SMILES is read from it. * marks the point of attachment. ξ: configuration not given here. Butanoyl(4-(4-HOPh)) = O=C(CCCc1ccc(O)cc1)*; ξαMeF = CC(N)(Cc1ccccc1)C(=O)O

Assays:
Canis familiaris [1] = test: In vivo percent change in renal blood flow at 30 ug/Kg/min.; format: functional, Canis lupus familiaris, Kidney
Procedure, shortened: (§1)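 Primary screen in anesthetized dogs (7-17 kg). Drug infused separately at 3, 30 and 300 µg/(kg min), each infusion lasting 5 min, at about 15-min intervals. Read-outs are renal blood flow, mean arterial blood pressure, heart rate, and RVR (MABP / mean RBF), as percent change. Significance thresholds are defined per number of dogs; n = 1-3 dogs.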

Canis familiaris [2] = test: Renal vasodilator activity in anesthetized dogs and percent change in renal vascular resistance (RVR) was determined at 30 ug/Kg/min; format: functional, Canis lupus familiaris; procedure, shortened: as §1
Canis familiaris [3] = test: In vivo percent change in canine heart rate at 3 ug/Kg/min.; format: functional, Canis lupus familiaris; procedure, shortened: as §1
Canis familiaris [4] = test: In vivo percent change in canine heart rate at 30 ug/Kg/min.; format: functional, Canis lupus familiaris; procedure, shortened: as §1
Canis familiaris [5] = test: In vivo percent change in canine heart rate at 300 ug/Kg/min.; format: functional, Canis lupus familiaris; procedure, shortened: as §1
Canis familiaris [6] = test: In vivo percent change in canine mean arterial blood pressure (MABP) at 3 ug/Kg/min.; format: functional, Canis lupus familiaris; procedure, shortened: as §1
Canis familiaris [7] = test: In vivo percent change in canine mean arterial blood pressure (MABP) at 30 ug/Kg/min.; format: functional, Canis lupus familiaris; procedure, shortened: as §1
Canis familiaris [8] = test: In vivo percent change in canine mean arterial blood pressure (MABP) at 300 ug/Kg/min.; format: functional, Canis lupus familiaris; procedure, shortened: as §1
Canis familiaris [9] = test: In vivo percent change in canine renal blood flow (RBF) at 3 ug/Kg/min.; format: functional, Canis lupus familiaris, Kidney; procedure, shortened: as §1
Canis familiaris [10] = test: In vivo percent change in canine renal blood flow (RBF) at 300 ug/Kg/min.; format: functional, Canis lupus familiaris, Kidney; procedure, shortened: as §1
Canis familiaris [11] = test: In vivo percent change in canine renal vascular resistance (RVR) at 3 ug/Kg/min.; format: functional, Canis lupus familiaris; procedure, shortened: as §1
Canis familiaris [12] = test: In vivo percent change in canine renal vascular resistance (RVR) at 300 ug/Kg/min.; format: functional, Canis lupus familiaris; procedure, shortened: as §1
Canis familiaris [13] = test: Renal vasodilator activity in anesthetized dogs and percent change in heart rate (HR) was determined at 3 ug/kg min; format: functional, Canis lupus familiaris; procedure, shortened: as §1
Canis familiaris [14] = test: Renal vasodilator activity in anesthetized dogs and percent change in heart rate (HR) was determined at 30 ug/kg min; format: functional, Canis lupus familiaris; procedure, shortened: as §1
Canis familiaris [15] = test: Renal vasodilator activity in anesthetized dogs and percent change in heart rate (HR) was determined at 300 ug/kg min; format: functional, Canis lupus familiaris; procedure, shortened: as §1
Canis familiaris [16] = test: Renal vasodilator activity in anesthetized dogs and percent change in mean arterial blood pressure (MABP) was determined at 3 ug/kg min; format: functional, Canis lupus familiaris; procedure, shortened: as §1
Canis familiaris [17] = test: Renal vasodilator activity in anesthetized dogs and percent change in mean arterial blood pressure (MABP) was determined at 30 ug/kg min; format: functional, Canis lupus familiaris; procedure, shortened: as §1
Canis familiaris [18] = test: Renal vasodilator activity in anesthetized dogs and percent change in mean arterial blood pressure (MABP) was determined at 300 ug/kg min; format: functional, Canis lupus familiaris; procedure, shortened: as §1
Canis familiaris [19] = test: Renal vasodilator activity in anesthetized dogs and percent change in renal blood flow (RBF) was determined at 3 ug/kg min; format: functional, Canis lupus familiaris, Kidney; procedure, shortened: as §1
Canis familiaris [20] = test: Renal vasodilator activity in anesthetized dogs and percent change in renal blood flow (RBF) was determined at 30 ug/kg min; format: functional, Canis lupus familiaris, Kidney; procedure, shortened: as §1
Canis familiaris [21] = test: Renal vasodilator activity in anesthetized dogs and percent change in renal blood flow (RBF) was determined at 300 ug/kg min; format: functional, Canis lupus familiaris, Kidney; procedure, shortened: as §1
Canis familiaris [22] = test: Renal vasodilator activity in anesthetized dogs and percent change in renal vascular resistance (RVR) was determined at 3 ug/kg min; format: functional, Canis lupus familiaris; procedure, shortened: as §1
Canis familiaris [23] = test: Renal vasodilator activity in anesthetized dogs and percent change in renal vascular resistance (RVR) was determined at 300 ug/kg min; format: functional, Canis lupus familiaris; procedure, shortened: as §1
Canis familiaris [24] = test: Renal vasodilator activity in anesthetized dogs and percent change in renal vascular resistance (RVR) was determined at 30 ug/kg min; format: functional, Canis lupus familiaris; procedure, shortened: as §1

Question: `CC(Cc1ccc(O)cc1)(NC(=O)[C@@H]1CCCN1C(=O)CCCc1ccc(O)cc1)C(=O)NCCCN.Cl` (stereo partly specified) was tested. Which Change (Canis familiaris [1]) did it give?
Answer: Its Change is 3.5%.

Question: What about the Change (Canis familiaris [2]) of the same molecule?
Answer: Its Change is -3%.

Question: What about the Change (Canis familiaris [3]) of the same molecule?
Answer: The Change was 1.5%.

Question: And the Change (Canis familiaris [4])?
Answer: The Change was 4%.

Question: And the Change (Canis familiaris [5])?
Answer: The Change was 3.5%.

Question: And the Change (Canis familiaris [6])?
Answer: Its Change is -2%.

Question: And the Change (Canis familiaris [7])?
Answer: The Change was 1%.

Question: And the Change (Canis familiaris [8])?
Answer: Its Change is 0%.

Question: And the Change (Canis familiaris [9])?
Answer: The Change was 8.5%.

Question: What about the Change (Canis familiaris [10]) of the same molecule?
Answer: The Change was 10%.

Question: And the Change (Canis familiaris [11])?
Answer: Its Change is -9.5%.

Question: And the Change (Canis familiaris [12])?
Answer: The Change was 8.5%.

Question: Which Change (Canis familiaris [1]) does the source give for `O=C(NCC(=O)N1CCC[C@H]1C(=O)O)[C@@H](Cc1ccccc1)NC(=O)[C@@H]1CCCN1C(=O)CCCc1ccc(O)cc1` ({Butanoyl(4-(4-HOPh))}-P[dF]GP-OH) here?
Answer: The Change was 0%.

Question: What about the Change (Canis familiaris [2]) of the same molecule?
Answer: The Change was -1%.

Question: And the Change (Canis familiaris [3])?
Answer: The Change was 1%.

Question: And the Change (Canis familiaris [4])?
Answer: The Change was -2%.

Question: What about the Change (Canis familiaris [5]) of the same molecule?
Answer: The Change was -1%.

Question: And the Change (Canis familiaris [6])?
Answer: The Change was 0%.

Question: And the Change (Canis familiaris [7])?
Answer: The Change was -1%.

Question: What about the Change (Canis familiaris [8]) of the same molecule?
Answer: The Change was -1%.

Question: And the Change (Canis familiaris [9])?
Answer: Its Change is 2%.

Question: What about the Change (Canis familiaris [10]) of the same molecule?
Answer: Its Change is -1%.

Question: And the Change (Canis familiaris [11])?
Answer: Its Change is -2%.

Question: And the Change (Canis familiaris [12])?
Answer: The Change was -1%.

Question: Which Change (Canis familiaris [13]) does the source give for `CC(Cc1ccccc1)(NC(=O)[C@@H]1CCCN1)C(=O)N[C@@H](CCCN=C(N)N)C(=O)O` (stereo partly specified) (H-Pro-[ξαMeF]-Arg-OH) here?
Answer: Its Change is -0.7%.

Question: What about the Change (Canis familiaris [14]) of the same molecule?
Answer: The Change was 0%.

Question: What about the Change (Canis familiaris [15]) of the same molecule?
Answer: Its Change is 0%.

Question: And the Change (Canis familiaris [16])?
Answer: The Change was 1%.

Question: What about the Change (Canis familiaris [17]) of the same molecule?
Answer: Its Change is -0.3%.

Question: And the Change (Canis familiaris [18])?
Answer: Its Change is -0.7%.

Question: What about the Change (Canis familiaris [19]) of the same molecule?
Answer: Its Change is 1.3%.

Question: What about the Change (Canis familiaris [20]) of the same molecule?
Answer: Its Change is 9.3%.

Question: And the Change (Canis familiaris [21])?
Answer: Its Change is 7.3%.

Question: And the Change (Canis familiaris [22])?
Answer: Its Change is 0.3%.

Question: What about the Change (Canis familiaris [23]) of the same molecule?
Answer: The Change was -5.3%.

Question: And the Change (Canis familiaris [24])?
Answer: The Change was -7.3%.

Question: For `N=C(N)NCCC[C@H](NC(=O)[C@H](Cc1ccccc1)NC(=O)[C@@H]1CCCN1)C(=O)O` (H-Pro-Phe-Arg-OH), which Change (Canis familiaris [13]) is on record?
Answer: Its Change is -6%.

Question: What about the Change (Canis familiaris [14]) of the same molecule?
Answer: The Change was 3%.

Question: What about the Change (Canis familiaris [15]) of the same molecule?
Answer: Its Change is 6%.

Question: And the Change (Canis familiaris [16])?
Answer: The Change was -1%.

Question: And the Change (Canis familiaris [17])?
Answer: Its Change is 1%.

Question: What about the Change (Canis familiaris [18]) of the same molecule?
Answer: The Change was -4%.

Question: And the Change (Canis familiaris [19])?
Answer: Its Change is 4%.

Question: And the Change (Canis familiaris [20])?
Answer: The Change was 3%.

Question: And the Change (Canis familiaris [21])?
Answer: The Change was -3%.

Question: And the Change (Canis familiaris [22])?
Answer: The Change was -5%.

Question: What about the Change (Canis familiaris [23]) of the same molecule?
Answer: Its Change is 0%.

Question: And the Change (Canis familiaris [24])?
Answer: The Change was -2%.

Question: Which Change (Canis familiaris [13]) does the source give for `CC(Cc1ccccc1)(NC(=O)[C@@H]1CCCN1)C(=O)N1CCC[C@H]1C(=O)O` (stereo partly specified) (H-Pro-[ξαMeF]-Pro-OH) here?
Answer: The Change was 0%.

Question: And the Change (Canis familiaris [14])?
Answer: Its Change is 0%.

Question: And the Change (Canis familiaris [15])?
Answer: The Change was 0%.

Question: And the Change (Canis familiaris [16])?
Answer: Its Change is 1%.

Question: What about the Change (Canis familiaris [17]) of the same molecule?
Answer: Its Change is 0%.

Question: And the Change (Canis familiaris [18])?
Answer: The Change was -3%.

Question: What about the Change (Canis familiaris [19]) of the same molecule?
Answer: Its Change is 0%.

Question: And the Change (Canis familiaris [20])?
Answer: The Change was 0%.

Question: And the Change (Canis familiaris [21])?
Answer: Its Change is 8%.

Question: And the Change (Canis familiaris [22])?
Answer: Its Change is 1%.

Question: And the Change (Canis familiaris [23])?
Answer: The Change was -10%.

Question: And the Change (Canis familiaris [24])?
Answer: Its Change is 0%.

Question: What does the source list for `CC(Cc1ccccc1)(NC(=O)[C@@H]1CCCN1C(=O)CCCc1ccc(O)cc1)C(=O)N[C@@H](CCCN=C(N)N)C(=O)O` (stereo partly specified)?
Answer: Change (Canis familiaris [13]): 0%; Change (Canis familiaris [14]): 0%; Change (Canis familiaris [15]): 0%; Change (Canis familiaris [16]): -4%; Change (Canis familiaris [17]): 2%; Change (Canis familiaris [18]): 0%; Change (Canis familiaris [19]): 8%; Change (Canis familiaris [20]): 12%; Change (Canis familiaris [21]): 11%; Change (Canis familiaris [22]): -12%; Change (Canis familiaris [23]): -11%; Change (Canis familiaris [24]): -9%

Question: Which results are given for `N=C(N)NCCC[C@H](NC(=O)[C@@H](Cc1ccccc1)NC(=O)[C@@H]1CCCN1C(=O)CCCc1ccccc1)C(=O)O`?
Answer: Change (Canis familiaris [13]): -3%; Change (Canis familiaris [14]): 0%; Change (Canis familiaris [15]): -2%; Change (Canis familiaris [16]): 0%; Change (Canis familiaris [17]): 1%; Change (Canis familiaris [18]): 0%; Change (Canis familiaris [19]): 3%; Change (Canis familiaris [20]): 2%; Change (Canis familiaris [21]): 4%; Change (Canis familiaris [22]): -3%; Change (Canis familiaris [23]): -4%; Change (Canis familiaris [24]): -1%

Question: What does the source list for `CC(Cc1ccccc1)(NC(=O)[C@@H]1CCCN1C(=O)CCCCc1ccccc1)C(=O)N[C@@H](CCCN=C(N)N)C(=O)O` (stereo partly specified)?
Answer: Change (Canis familiaris [13]): -1%; Change (Canis familiaris [14]): -1%; Change (Canis familiaris [15]): 6%; Change (Canis familiaris [16]): 1%; Change (Canis familiaris [17]): 3%; Change (Canis familiaris [18]): 1%; Change (Canis familiaris [19]): 4%; Change (Canis familiaris [20]): 1%; Change (Canis familiaris [21]): 3%; Change (Canis familiaris [22]): -2%; Change (Canis familiaris [23]): -2%; Change (Canis familiaris [24]): 1%
